Source: ChEMBL document CHEMBL1127308, “Inhibition of human neutrophil elastase with peptidyl electrophilic ketones. 2. Orally active PG-Val-Pro-Val pentafluoroethyl ketones” (J Med Chem, 1994)
Active and inactive are the calls of the source. The rule behind the calls is not given here.

Experiments:
Cricetinae gen. sp. = assay: In vivo inhibitory activity against HNE-induced pulmonary hemorrhage was determined in hamsters after oral administration of 25 mg/kg; assay type: functional
In short: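 Hamsters were dosed orally 30 min (one case 15 min) before intratracheal instillation of 20 or 10 μg HNE. After 1 h, lungs were lavaged with saline, and BAL hemoglobin was read at 536–546 nm against a Hgb standard curve. Inhibition was calculated versus vehicle controls, 6–19 hamsters per group, as mean ± SEM, with ANOVA and Dunnett's test (p ≤ 0.05).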

Rattus norvegicus [1] = assay: In vivo inhibitory activity against HNE-induced pulmonary hemorrhage was determined in rats after oral administration of 50 mg/kg; assay type: functional
In short: (§1)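 Rats were dosed orally 45 min before intratracheal instillation of 100 μg HNE. After 1 h, lungs were lavaged with saline, and BAL hemoglobin was measured spectrophotometrically (536–546 nm) against a Hgb standard curve. Percent inhibition was calculated versus vehicle-treated controls, 5–10 rats per group, as mean ± SEM, with one-way ANOVA and Dunnett's test (p ≤ 0.05).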

Neutrophil elastase [2] = target: T1, Neutrophil elastase (Homo sapiens, UniProt P08246); assay: In vitro inhibitory activity against human neutrophil elastase […]; design: dose 50 mg/kg
T1 sequence (P08246 whole entry): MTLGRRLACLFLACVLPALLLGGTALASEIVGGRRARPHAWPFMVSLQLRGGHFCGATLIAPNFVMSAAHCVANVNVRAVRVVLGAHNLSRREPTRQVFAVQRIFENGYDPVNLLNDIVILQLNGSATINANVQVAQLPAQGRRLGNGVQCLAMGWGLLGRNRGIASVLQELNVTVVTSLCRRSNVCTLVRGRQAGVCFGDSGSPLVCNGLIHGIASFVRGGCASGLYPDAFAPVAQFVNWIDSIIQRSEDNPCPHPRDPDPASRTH

[3] = Inhibition of HNE-induced pulmonary hemorrhage when the compound was administered before 30 or 45 min at the dose of 50 mg/kg; orally active; assay type: functional, organism-based; design: dose 50 mg/kg
[4] = Inhibition of HNE-induced pulmonary hemorrhage when the compound was administered before 30 or 45 min at the dose of 50 mg/kg; Not orally active; assay type: functional, organism-based; design: dose 50 mg/kg
Neutrophil elastase [5] = target: T1, Neutrophil elastase; assay: In vitro inhibitory activity against human neutrophil elastase was determined at a dose of 100 mg/kg; assay type: organism-based; design: dose 100 mg/kg
Rattus norvegicus [6] = assay: In vivo inhibitory activity against HNE-induced pulmonary hemorrhage was determined in rats after oral administration of 100 mg/kg; assay type: functional; in short: as §1
Neutrophil elastase [7] = target: T1, Neutrophil elastase; assay: In vitro inhibitory activity against human neutrophil elastase was determined at a dose of 45 mg/kg; assay type: organism-based; design: dose 45 mg/kg
Rattus norvegicus [8] = assay: In vivo inhibitory activity against HNE-induced pulmonary hemorrhage was determined in rats after oral administration of 45 mg/kg; assay type: functional; in short: as §1
[9] = Inhibition of HNE-induced pulmonary hemorrhage when the compound was administered before 30 or 45 min at the dose of 50 mg/kg; not orally active; assay type: functional, organism-based; design: dose 50 mg/kg
[10] = Half life determined from epimerization data at 25 degree C in Tween 20 (81 mM); settings: Tween 20 solution (81 mM)
[11] = target: T2, Cathepsin G (Homo sapiens) (UniProt P08311); assay: Tested for the ability to inhibit human neutrophil cathepsin G at 0.5 mM
T2 sequence (whole entry): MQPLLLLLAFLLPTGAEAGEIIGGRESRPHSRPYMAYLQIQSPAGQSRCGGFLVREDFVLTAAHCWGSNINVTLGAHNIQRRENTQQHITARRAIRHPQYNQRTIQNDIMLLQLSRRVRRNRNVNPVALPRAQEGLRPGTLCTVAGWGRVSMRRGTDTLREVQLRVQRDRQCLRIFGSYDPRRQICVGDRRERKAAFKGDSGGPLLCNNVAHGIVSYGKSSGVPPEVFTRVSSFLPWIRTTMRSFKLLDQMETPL

[12] = Half life determined from epimerization data at 25 degree C in buffered saline
Prothrombin (Bos taurus) = Prothrombin (Bos taurus) (UniProt P00735); assay: Tested for the ability to inhibit bovine thrombin at 0.5 mM
[13] = Half life determined from epimerization data at 37 degree C in human blood serum 2; assay type: ADME, organism-based, Plasma
In short: (§2)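 The L-L-L or L-L-D diastereomer was held at 37 °C in human blood serum (three individual donors) or human plasma, with a sealed D2O capillary inserted into the NMR tube for lock. Epimerization was followed by 19F NMR spectra, and the half-life was taken from these spectra.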

Cathepsin B (Bos taurus) = Cathepsin B (Bos taurus) (UniProt P07688); assay: Tested for the ability to inhibit bovine liver cathepsin B at 0.5 mM
[14] = Half life determined from epimerization data at 37 degree C in human blood plasma; assay type: ADME, organism-based; in short: as §2
[15] = Half life determined from epimerization data at 37 degree C in human blood serum 3; assay type: ADME, organism-based, Plasma; in short: as §2
Pepsin A (Sus scrofa) = Pepsin A (Sus scrofa) (UniProt P00791); assay: Tested for the ability to inhibit pepsin at 0.2 mM
Sequence of Pepsin A (Sus scrofa) (P00791 60-385 limits assumed): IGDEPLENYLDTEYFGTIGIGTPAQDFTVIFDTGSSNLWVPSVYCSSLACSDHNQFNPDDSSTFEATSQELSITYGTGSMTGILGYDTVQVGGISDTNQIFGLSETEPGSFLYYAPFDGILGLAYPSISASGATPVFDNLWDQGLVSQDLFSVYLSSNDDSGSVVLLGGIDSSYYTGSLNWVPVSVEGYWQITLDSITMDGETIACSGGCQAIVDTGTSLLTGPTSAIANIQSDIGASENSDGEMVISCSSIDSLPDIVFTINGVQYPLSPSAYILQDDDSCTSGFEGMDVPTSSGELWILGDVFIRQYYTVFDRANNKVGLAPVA

[16] = target: T3, Neprilysin (Rattus norvegicus) (UniProt P07861); assay: Tested for the ability to inhibit rat kidney enkephalinase at 0.5 mM
T3 sequence (whole entry): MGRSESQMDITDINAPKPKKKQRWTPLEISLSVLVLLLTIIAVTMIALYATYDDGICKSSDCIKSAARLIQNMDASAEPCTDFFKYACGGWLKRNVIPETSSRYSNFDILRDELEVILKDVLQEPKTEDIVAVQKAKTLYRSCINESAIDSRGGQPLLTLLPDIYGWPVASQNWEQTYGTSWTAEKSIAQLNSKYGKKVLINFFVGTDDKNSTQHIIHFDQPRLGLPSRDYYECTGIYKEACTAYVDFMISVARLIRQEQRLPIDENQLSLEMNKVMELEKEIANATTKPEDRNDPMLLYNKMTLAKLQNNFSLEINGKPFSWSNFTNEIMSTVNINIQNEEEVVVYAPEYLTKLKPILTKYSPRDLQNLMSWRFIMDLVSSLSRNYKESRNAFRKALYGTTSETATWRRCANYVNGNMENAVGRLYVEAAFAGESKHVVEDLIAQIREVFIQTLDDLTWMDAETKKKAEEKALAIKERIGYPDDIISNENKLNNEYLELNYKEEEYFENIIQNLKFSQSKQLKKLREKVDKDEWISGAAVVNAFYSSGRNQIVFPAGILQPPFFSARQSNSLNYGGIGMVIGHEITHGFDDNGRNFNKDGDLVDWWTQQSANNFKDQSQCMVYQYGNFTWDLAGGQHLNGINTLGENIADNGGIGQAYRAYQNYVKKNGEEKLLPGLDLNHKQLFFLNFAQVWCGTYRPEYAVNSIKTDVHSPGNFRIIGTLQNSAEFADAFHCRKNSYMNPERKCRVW

Neutrophil elastase [17] = target: T1, Neutrophil elastase; assay: In vitro inhibitory activity against human neutrophil elastase was determined at a dose of 25 mg/kg; assay type: organism-based; design: dose 25 mg/kg
Rattus norvegicus [18] = assay: In vivo inhibitory activity against HNE-induced pulmonary hemorrhage was determined in rats after oral administration of 25 mg/kg; assay type: functional; in short: as §1
Neutrophil elastase [19] = target: T1, Neutrophil elastase; assay: In vitro inhibitory activity against human neutrophil elastase
In short: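 HNE was partially purified from human purulent sputum and assayed with MeO-Suc-Ala-Ala-Pro-Val-p-nitroanilide; the assay contained 10% v/v DMSO. Ki was found either from a double-reciprocal plot (four substrate × three inhibitor concentrations) or, assuming competitive inhibition, from three inhibitor concentrations at 0.2 mM substrate (≈Km) using v0/vi = 1 + [I]/Ki,app and Ki = Ki,app/(1 + [S]/Km). Inhibitor was 5–100-fold over enzyme, with no hydration correction.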

| Ki (Neutrophil elastase [2]) | Compound | inhibition in vivo at 25 mg/kg (Cricetinae gen. sp.) | inhibition in vivo at 50 mg/kg (Rattus norvegicus [1]) | Oral activity [3] | Oral activity [4] | further results |
| --- | --- | --- | --- | --- | --- | --- |
| 170 nM | CC(C)C(NC(=O)[C@@H]1CCCN1C(=O)[C@@H](NC(=O)N1CCOCC1)C(C)C)C(=O)C(F)(F)C(F)(F)F (some centres undefined) | 69% | 69% | Active | – | – |
| 43 nM | CC(C)C(NC(=O)[C@@H]1CCCN1C(=O)[C@@H](NC(=O)c1ccc(NC(=O)N2CCOCC2)cc1)C(C)C)C(=O)C(F)(F)C(F)(F)F (some centres undefined) | – | 26% | – | inactive | – |
| – | CC(C)C(NC(=O)[C@@H]1CCCN1C(=O)[C@@H](NC(=O)c1ccc(C(=O)NS(=O)(=O)c2ccc(Cl)cc2)cc1)C(C)C)C(=O)C(F)(F)C(F)(F)F (some centres undefined) | – | – | – | inactive | Ki (Neutrophil elastase [5]): 7 nM; inhibition in vivo at 100 mg/kg (Rattus norvegicus [6]): -30% |
| – | CC(C)C(NC(=O)[C@@H]1CCCN1C(=O)[C@@H](NC(=O)c1ccc(C(=O)O)cc1)C(C)C)C(=O)C(F)(F)C(F)(F)F (some centres undefined) | -3% | – | – | inactive | – |
| – | CC(C)C(NC(=O)[C@@H]1CCCN1C(=O)[C@@H](NC(=O)CCc1cccnc1)C(C)C)C(=O)C(F)(F)C(F)(F)F (some centres undefined) | 67% | – | Active | – | – |
| – | CC(C)[C@H](NC(=O)c1ccco1)C(=O)N1CCC[C@H]1C(=O)N[C@H](C(=O)C(F)(F)C(F)(F)F)C(C)C | – | – | – | – | Ki (Neutrophil elastase [7]): 190 nM; inhibition in vivo at 45 mg/kg (Rattus norvegicus [8]): 44%; Oral activity [9]: inactive |
| – | CC(C)C(NC(=O)[C@@H]1CCCN1C(=O)[C@@H](NC(=O)C(C(=O)N1CCOCC1)C(C)C)C(C)C)C(=O)C(F)(F)C(F)(F)F (some centres undefined) | 70% | – | Active | – | – |
| 60 nM | CC(C)[C@H](NC(=O)CN1CCOCC1)C(=O)N1CCC[C@H]1C(=O)N[C@H](C(=O)C(F)(F)C(F)(F)F)C(C)C | – | 77% | Active | – | – |
| 25 nM | CC(C)C(NC(=O)[C@@H]1CCCN1C(=O)[C@@H](NC(=O)c1ccc(C(=O)N2CCOCC2)cc1)C(C)C)C(=O)C(F)(F)C(F)(F)F (some centres undefined) | 74% | 69% | Active | – | half-life [10]: 70 min; inhibition [11]: 15%; half-life [12]: > 8.33 days; inhibition (Prothrombin (Bos taurus)): < 5%; half-life [13]: 30 min; inhibition (Cathepsin B (Bos taurus)): < 5%; half-life [14]: 30 min; half-life [15]: 30 min; inhibition (Pepsin A (Sus scrofa)): 40%; inhibition [16]: < 5% |
| – | CC(C)C(NC(=O)[C@@H]1CCCN1C(=O)[C@@H](NC(=O)c1ccc(C(=O)N2CCOCC2)nc1)C(C)C)C(=O)C(F)(F)C(F)(F)F (some centres undefined) | 61% | – | – | – | – |
| – | CC(C)C(NC(=O)[C@@H]1CCCN1C(=O)[C@@H](NC(=O)c1ccc(S(=O)(=O)N2CCOCC2)cc1)C(C)C)C(=O)C(F)(F)C(F)(F)F (some centres undefined) | 30% | – | – | inactive | – |
| – | CC(C)C(NC(=O)[C@@H]1CCCN1C(=O)[C@@H](NC(=O)CC(=O)N1CCOCC1)C(C)C)C(=O)C(F)(F)C(F)(F)F (some centres undefined) | – | – | – | – | Ki (Neutrophil elastase [17]): 70 nM; inhibition in vivo at 25 mg/kg (Rattus norvegicus [18]): 41% |
| – | CC(C)C(NC(=O)[C@@H]1CCCN1C(=O)[C@@H](NC(=O)c1ccc(C(=O)N2CCN(C(=O)N3CCOCC3)CC2)cc1)C(C)C)C(=O)C(F)(F)C(F)(F)F (some centres undefined) | 31% | – | – | inactive | – |
| – | CC(C)[C@H](NC(=O)N(C)C)C(=O)N1CCC[C@H]1C(=O)N[C@H](C(=O)C(F)(F)C(F)(F)F)C(C)C | – | 70% | Active | – | Ki (Neutrophil elastase [19]): 261 nM |
| 59 nM | CC(C)C(NC(=O)[C@@H]1CCCN1C(=O)[C@@H](NC(=O)C1CCOCC1)C(C)C)C(=O)C(F)(F)C(F)(F)F (some centres undefined) | – | 71% | Active | – | – |
